The source made the active and inactive calls. The rule behind the calls is not given here.
Legend:
NCI-H460 = experiment: Cytotoxicity against human NCI-H460 cells after 24 hrs by SRB assay; type: functional, cell-based; details: NCI-H460, 24 h
Outline: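 NCI-H460 cells were grown in RPMI-1640 with L-glutamine, 10% heat-inactivated FCS and 50 μg/mL gentamicin. Cells were seeded at about 10% confluence and allowed to recover for 24 h. They were exposed to varying concentrations for 24 h, washed, then cultured a further 48 h. Surviving cells were measured by SRB. IC50 is the 50% reduction in cell number versus vehicle, from dose–response curve fitting; means of at least three experiments.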

[1] = target: T1, Polyamine deacetylase HDAC10 (Homo sapiens, UniProt Q969S8); experiment: Inhibition of HDAC10 (unknown origin) using fluorogenic tetrapeptide RHKK(Ac) substrate by fluorescence assay
T1 sequence (Q969S8 whole entry): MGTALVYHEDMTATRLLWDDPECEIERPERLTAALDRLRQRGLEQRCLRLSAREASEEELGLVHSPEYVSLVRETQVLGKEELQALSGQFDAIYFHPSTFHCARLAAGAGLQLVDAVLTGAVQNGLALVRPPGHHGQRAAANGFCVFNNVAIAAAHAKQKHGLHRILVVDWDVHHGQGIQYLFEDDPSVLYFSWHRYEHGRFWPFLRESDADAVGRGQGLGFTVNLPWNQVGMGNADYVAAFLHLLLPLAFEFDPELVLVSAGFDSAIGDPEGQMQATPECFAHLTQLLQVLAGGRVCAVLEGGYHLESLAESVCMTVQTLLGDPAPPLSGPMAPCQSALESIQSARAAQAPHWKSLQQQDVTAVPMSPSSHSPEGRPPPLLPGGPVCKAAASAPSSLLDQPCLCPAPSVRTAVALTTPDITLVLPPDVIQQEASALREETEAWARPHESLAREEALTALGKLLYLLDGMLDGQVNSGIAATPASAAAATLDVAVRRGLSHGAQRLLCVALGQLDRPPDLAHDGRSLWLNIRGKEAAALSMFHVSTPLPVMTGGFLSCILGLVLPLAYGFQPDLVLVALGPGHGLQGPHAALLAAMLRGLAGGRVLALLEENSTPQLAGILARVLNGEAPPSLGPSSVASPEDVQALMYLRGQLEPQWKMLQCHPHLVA

Histone deacetylase 2 = Histone deacetylase 2 (Homo sapiens, UniProt Q92769); experiment: Inhibition of HDAC2 (unknown origin) using fluorogenic tetrapeptide RHKK(Ac) substrate at <50 uM by fluorescence assay
Histone deacetylase 2, sequence (Q92769 whole entry, the tested form may be a part): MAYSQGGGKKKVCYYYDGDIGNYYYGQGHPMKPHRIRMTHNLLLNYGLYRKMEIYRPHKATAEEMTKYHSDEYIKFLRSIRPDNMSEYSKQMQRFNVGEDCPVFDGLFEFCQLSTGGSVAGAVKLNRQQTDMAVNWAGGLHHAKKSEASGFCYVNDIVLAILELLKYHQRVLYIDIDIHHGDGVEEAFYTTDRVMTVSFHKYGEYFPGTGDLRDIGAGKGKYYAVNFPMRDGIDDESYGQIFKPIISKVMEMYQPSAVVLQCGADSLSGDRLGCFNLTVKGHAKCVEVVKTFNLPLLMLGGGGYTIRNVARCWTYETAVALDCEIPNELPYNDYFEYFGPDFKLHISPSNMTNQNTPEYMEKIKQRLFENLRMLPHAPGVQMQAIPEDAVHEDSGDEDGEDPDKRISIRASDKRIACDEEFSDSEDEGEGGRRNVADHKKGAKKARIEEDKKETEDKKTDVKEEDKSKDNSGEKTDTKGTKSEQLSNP
Outline: (§1)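 Fluorogenic assay with the tetrapeptide RHKK(Ac) substrate (p53 residues 379–382) at 50 μM.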

Histone deacetylase 1 [2] = target: T2, Histone deacetylase 1 (Homo sapiens, UniProt Q13547); experiment: Inhibition of HDAC1 (unknown origin) using fluorogenic tetrapeptide RHKK(Ac) substrate by fluorescence assay
T2 sequence (Q13547 whole entry): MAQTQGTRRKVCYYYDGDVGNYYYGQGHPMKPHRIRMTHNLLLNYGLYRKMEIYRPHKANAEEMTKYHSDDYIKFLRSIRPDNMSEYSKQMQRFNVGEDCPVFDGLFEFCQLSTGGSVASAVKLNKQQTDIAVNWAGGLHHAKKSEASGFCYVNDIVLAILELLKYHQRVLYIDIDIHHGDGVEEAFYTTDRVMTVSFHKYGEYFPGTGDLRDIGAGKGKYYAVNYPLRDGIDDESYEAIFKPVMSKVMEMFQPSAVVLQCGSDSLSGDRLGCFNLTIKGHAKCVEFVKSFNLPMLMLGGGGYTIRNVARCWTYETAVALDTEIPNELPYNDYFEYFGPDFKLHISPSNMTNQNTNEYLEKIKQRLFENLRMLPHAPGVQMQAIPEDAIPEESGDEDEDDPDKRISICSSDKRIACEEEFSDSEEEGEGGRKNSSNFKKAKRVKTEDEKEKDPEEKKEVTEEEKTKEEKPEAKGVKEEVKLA

Histone deacetylase 3 = Histone deacetylase 3 (Homo sapiens, UniProt O15379); experiment: Inhibition of HDAC3 (unknown origin) using fluorogenic tetrapeptide RHKK(Ac) substrate by fluorescence assay
Histone deacetylase 3, sequence (O15379 whole entry): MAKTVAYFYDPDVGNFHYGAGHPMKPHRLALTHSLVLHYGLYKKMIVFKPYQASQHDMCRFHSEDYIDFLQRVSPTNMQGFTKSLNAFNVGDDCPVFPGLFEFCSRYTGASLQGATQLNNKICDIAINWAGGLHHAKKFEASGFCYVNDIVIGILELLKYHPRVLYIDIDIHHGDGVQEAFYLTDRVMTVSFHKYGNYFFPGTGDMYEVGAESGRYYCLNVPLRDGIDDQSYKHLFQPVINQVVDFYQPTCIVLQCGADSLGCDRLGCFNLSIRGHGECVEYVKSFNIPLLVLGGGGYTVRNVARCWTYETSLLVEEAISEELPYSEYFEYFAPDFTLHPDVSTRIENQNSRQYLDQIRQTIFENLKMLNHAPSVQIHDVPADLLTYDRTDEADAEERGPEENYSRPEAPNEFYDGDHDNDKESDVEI

Histone deacetylase 8 = target: T3, Histone deacetylase 8 (Homo sapiens, UniProt Q9BY41); experiment: Inhibition of HDAC8 (unknown origin) using fluorogenic tetrapeptide RHK(Ac)K(Ac) substrate by fluorescence assay
T3 sequence (Q9BY41 whole entry): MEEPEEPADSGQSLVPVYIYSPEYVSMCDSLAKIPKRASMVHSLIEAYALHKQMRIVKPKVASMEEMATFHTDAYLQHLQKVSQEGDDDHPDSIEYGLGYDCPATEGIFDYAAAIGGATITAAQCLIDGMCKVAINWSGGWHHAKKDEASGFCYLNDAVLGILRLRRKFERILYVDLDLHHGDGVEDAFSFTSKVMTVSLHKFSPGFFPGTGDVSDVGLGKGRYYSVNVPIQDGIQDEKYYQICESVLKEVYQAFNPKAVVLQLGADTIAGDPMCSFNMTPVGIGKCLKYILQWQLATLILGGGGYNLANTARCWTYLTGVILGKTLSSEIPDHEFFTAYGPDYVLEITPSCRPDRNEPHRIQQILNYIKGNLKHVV

Histone deacetylase 11 = target: T4, Histone deacetylase 11 (Homo sapiens, UniProt Q96DB2); experiment: Inhibition of HDAC11 (unknown origin) using fluorogenic tetrapeptide RHKK(Ac) substrate by fluorescence assay
T4 sequence (Q96DB2 whole entry): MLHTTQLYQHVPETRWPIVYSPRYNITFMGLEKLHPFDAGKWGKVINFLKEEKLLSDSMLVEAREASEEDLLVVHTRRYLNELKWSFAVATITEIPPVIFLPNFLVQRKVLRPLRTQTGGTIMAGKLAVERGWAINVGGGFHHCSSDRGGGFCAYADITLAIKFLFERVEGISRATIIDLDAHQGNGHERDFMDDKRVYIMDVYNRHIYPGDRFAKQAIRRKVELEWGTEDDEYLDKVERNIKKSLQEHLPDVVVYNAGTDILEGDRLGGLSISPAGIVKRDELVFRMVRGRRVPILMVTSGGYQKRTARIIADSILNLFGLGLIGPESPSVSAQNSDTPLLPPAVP

[3] = target: T5, Protein deacetylase HDAC6 (Homo sapiens, UniProt Q9UBN7); experiment: Inhibition of HDAC6 (unknown origin) using fluorogenic tetrapeptide RHKK(Ac) substrate by fluorescence assay
T5 sequence (Q9UBN7 whole entry): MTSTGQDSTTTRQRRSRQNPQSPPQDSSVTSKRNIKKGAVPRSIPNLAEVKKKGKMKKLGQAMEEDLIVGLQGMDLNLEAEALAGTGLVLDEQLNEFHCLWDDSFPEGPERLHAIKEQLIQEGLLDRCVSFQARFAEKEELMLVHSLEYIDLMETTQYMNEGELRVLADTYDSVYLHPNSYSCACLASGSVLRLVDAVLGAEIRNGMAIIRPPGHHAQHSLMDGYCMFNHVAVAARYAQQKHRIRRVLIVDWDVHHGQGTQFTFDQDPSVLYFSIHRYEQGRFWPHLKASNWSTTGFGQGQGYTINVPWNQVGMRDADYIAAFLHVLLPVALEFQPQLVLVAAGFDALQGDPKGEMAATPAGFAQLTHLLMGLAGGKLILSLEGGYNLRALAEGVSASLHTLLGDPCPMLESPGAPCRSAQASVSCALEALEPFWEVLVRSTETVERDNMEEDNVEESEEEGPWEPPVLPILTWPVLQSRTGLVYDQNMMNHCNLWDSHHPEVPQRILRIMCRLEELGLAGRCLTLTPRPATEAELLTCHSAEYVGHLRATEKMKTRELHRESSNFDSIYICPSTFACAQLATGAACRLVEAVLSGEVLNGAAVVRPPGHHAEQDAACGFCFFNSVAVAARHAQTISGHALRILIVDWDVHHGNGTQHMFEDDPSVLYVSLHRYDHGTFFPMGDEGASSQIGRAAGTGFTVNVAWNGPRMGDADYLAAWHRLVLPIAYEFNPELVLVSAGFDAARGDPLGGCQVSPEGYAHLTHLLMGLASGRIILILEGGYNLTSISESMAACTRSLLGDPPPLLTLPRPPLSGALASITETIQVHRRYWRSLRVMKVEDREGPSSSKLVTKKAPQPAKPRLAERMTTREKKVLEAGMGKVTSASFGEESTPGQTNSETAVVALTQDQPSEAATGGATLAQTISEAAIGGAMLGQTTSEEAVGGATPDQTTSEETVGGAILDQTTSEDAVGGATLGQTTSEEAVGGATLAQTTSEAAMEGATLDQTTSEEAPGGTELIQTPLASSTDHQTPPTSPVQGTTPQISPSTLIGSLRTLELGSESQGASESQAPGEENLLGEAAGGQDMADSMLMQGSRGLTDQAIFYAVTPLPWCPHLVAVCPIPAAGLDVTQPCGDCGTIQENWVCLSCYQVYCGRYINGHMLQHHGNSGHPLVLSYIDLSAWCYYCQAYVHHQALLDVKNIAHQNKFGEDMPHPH

[4] = Solubility of the compound in water; type: physicochemical
[5] = target: T6, Histone deacetylase 8 (Homo sapiens) (UniProt Q9BY41); experiment: Inhibition of HDAC8 (unknown origin) using fluorogenic tetrapeptide RHK(Ac)K(Ac) substrate at <50 uM by fluorescence assay
T6 sequence (whole entry): T3 sequence (Q9BY41 whole entry)
Outline: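 The HDAC8 assay used the diacetylated fluorogenic substrate RHK(Ac)K(Ac) at 50 μM.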

[6] = target: T7, Protein deacetylase HDAC6 (Homo sapiens) (UniProt Q9UBN7); experiment: Inhibition of HDAC6 (unknown origin) using fluorogenic tetrapeptide RHKK(Ac) substrate at <50 uM by fluorescence assay; outline: as §1
T7 sequence (whole entry): T5 sequence (Q9UBN7 whole entry)

Histone deacetylase [7] = experiment: Inhibition of HDAC-mediated histone H4 deacetylation in human NCI-H460 cells after 3 hrs by Western blot analysis; type: cell-based
Outline: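 NCI-H460 cells were plated the day before and treated 3 h across a dose range. Cells were washed with DPBS containing 5 mM NaB and lysed in HNB buffer with 1% NP-40. Histones were acid-extracted from nuclei with 0.4 equiv/L H2SO4 and precipitated with acetone. Blots were probed for acetyl-H4 against total H4. Read-out was ECL and densitometry after normalization; IC50 fitted; means of at least two experiments.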

[8] = Cytotoxicity against human HCT116 cells after 24 hrs by SRB assay; type: functional, cell-based; details: HCT-116, 24 h
Outline: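 HCT116 cells were cultured in McCoy's 5A with L-glutamine, 10% heat-inactivated FCS and 50 μg/mL gentamicin. After seeding at about 10% confluence and a 24 h recovery, they received drug for 24 h. Drug was washed out and cells were incubated 48 h more before SRB staining. IC50 is the 50% cell-number reduction versus vehicle, from fitted dose–response curves; means of at least two experiments.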

Histone deacetylase [9] = experiment: Inhibition of HDAC-mediated tubulin deacetylation in human NCI-H460 cells after 3 hrs by Western blot analysis; type: cell-based
Outline: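 Cells (NCI-H460) were treated for 3 h with graded concentrations. The cytoplasmic fraction was collected after HNB/1% NP-40 lysis and centrifugation of nuclei at 2000g. This fraction was resolved by SDS-PAGE and probed for acetylated α-tubulin against α-tubulin and β-actin. Bands were detected by ECL and quantified by densitometry after normalization; IC50 fitted; means of at least two experiments.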

[10] = target: T8, Polyamine deacetylase HDAC10 (Homo sapiens) (UniProt Q969S8); experiment: Inhibition of HDAC10 (unknown origin) using fluorogenic tetrapeptide RHKK(Ac) substrate at <50 uM by fluorescence assay; outline: as §1
T8 sequence (whole entry): T1 sequence (Q969S8 whole entry)

Histone deacetylase 1 [11] = target: T2, Histone deacetylase 1; experiment: Inhibition of HDAC1 (unknown origin) using fluorogenic tetrapeptide RHKK(Ac) substrate at <50 uM by fluorescence assay; outline: as §1

SMILES: CC(=O)SCCCCC[C@H](NC(=O)[C@@H]1CCCC(=O)N1)C(=O)Nc1cccc(C)c1
- IC50 (NCI-H460): 0.06 µM

SMILES: O=C1CCC[C@@H](C(=O)N[C@@H](CCCCCS)C(=O)N2CCc3ccccc3C2)N1
- IC50 [1]: 6 µM
- inhibition (Histone deacetylase 2): inactive
- IC50 (Histone deacetylase 1 [2]): 2.9 µM
- IC50 (Histone deacetylase 3): 6.33 µM
- IC50 (Histone deacetylase 8): 2.23 µM
- IC50 (Histone deacetylase 11): 0.293 µM
- IC50 [3]: 0.582 µM

SMILES: CCOC(=O)SCCCCCCC(=O)Nc1ccccc1
- solubility [4]: > 1000 µg/mL

SMILES: O=C(CCCCCCS)N1CCc2ccccc2C1
- inhibition [5]: inactive
- IC50 [1]: 2.93 µM
- inhibition (Histone deacetylase 2): inactive
- IC50 (Histone deacetylase 1 [2]): 1.75 µM
- IC50 (Histone deacetylase 3): 35.8 µM
- IC50 (Histone deacetylase 11): 0.949 µM
- inhibition [6]: inactive

SMILES: CC(=O)SCCCCCCC(=O)Nc1ccccc1
- solubility [4]: > 1000 µg/mL

SMILES: CC(=O)SCCCCC[C@H](NC(=O)[C@@H]1CCC(=O)N1)C(=O)Nc1cccc(C)c1
- IC50 (NCI-H460): 0.06 µM

SMILES: CC(=O)SCCCCC[C@H](NC(=O)[C@@H]1CC(=O)N1)C(=O)Nc1ccccc1
- IC50 (NCI-H460): 0.05 µM
- IC50 (Histone deacetylase [7]): 0.031 µM
- IC50 [8]: 0.086 µM
- IC50 (Histone deacetylase [9]): 0.05 µM

SMILES: O=C1CCC[C@@H](C(=O)N[C@H](CCCCCS)C(=O)Nc2ccccc2)N1
- inhibition [5]: inactive
- inhibition [10]: inactive
- inhibition (Histone deacetylase 2): inactive
- IC50 (Histone deacetylase 3): 17.1 µM
- IC50 (Histone deacetylase 11): 14.2 µM
- inhibition (Histone deacetylase 1 [11]): inactive
- IC50 [3]: 9.38 µM

SMILES: CC(=O)SCCCCC[C@H](NC(=O)[C@H]1CCCC(=O)N1)C(=O)Nc1ccccc1
- IC50 (NCI-H460): 0.1 µM
